High-throughput results as filed in PubChem.
Hits are enriched below; roughly 2.4% of the tested compounds scored in any of these assays.
NadD block: inhibitors of Staphylococcus aureus NadD; purified NadD enzyme, colorimetric absorbance read-out; inhibition, % at 20 µM; hit rate 0.78% among 360,000; AID 602399; in the data active = inhibition above about 26%
SUMO1-SIM PPI: modulators of human SUMO1-mediated protein-protein interactions. P63165. SUMO1 binding to a labelled peptide, TR-FRET, 1 h. inhibition, % at 20 µM. hit rate 0.33% among 360,000. AID 602429; in the data active = inhibition above about 37%
Target sequence (P63165 whole entry, looked up): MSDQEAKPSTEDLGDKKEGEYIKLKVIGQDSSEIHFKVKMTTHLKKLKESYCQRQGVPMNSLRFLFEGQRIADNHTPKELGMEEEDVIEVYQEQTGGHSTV
STEP block: blocks human striatal-enriched tyrosine phosphatase | P54829 | recombinant STEP, OMFP fluorogenic substrate, fluorescence | inhibition, % at 20 µM | hit rate 0.25% among 360,000 | AID 588621;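 active = inhibition at 20 µM, scaled per plate between control wells, above about 37%, limit read from the data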;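 note: 0% = DMSO with enzyme and substrate and 100% = substrate only without enzyme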
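Also added – OMFP at 25 µM · Test system – STEP tyrosine phosphatase · Technique – FITC-channel fluorescence of OMFP product · Schedule – 20 min at room temperature, dark · Evaluation – control-normalized % inhibition with plate pattern correction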
DNMT1 block: blocks human DNA methyltransferase DNMT1. P26358. DNMT1 molecular beacon, Hinp1I cleavage, fluorescence. inhibition (reported as % activation of signal), % at 10 µM. hit rate 0.83% among 360,000. AID 588458; in the data active = inhibition above about 50%
LMPTP block: blocks human LMPTP phosphatase; recombinant LMPTP-A, OMFP fluorogenic substrate, fluorescence intensity; inhibition, % at 20 µM; hit rate 0.22% among 360,000; AID 651560;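 active = compounds that cut the enzyme signal by at least half of the control window in the single-dose screen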;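 note: plate controls were DMSO wells with enzyme plus substrate for no effect and substrate without enzyme for full effect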
Target sequence (P24666 whole entry, looked up): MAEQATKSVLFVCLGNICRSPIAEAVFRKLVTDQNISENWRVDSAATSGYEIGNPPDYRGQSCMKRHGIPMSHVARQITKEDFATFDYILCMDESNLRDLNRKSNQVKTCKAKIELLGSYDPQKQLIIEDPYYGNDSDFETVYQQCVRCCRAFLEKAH
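material = LMPTP-A | quantity = 0.625 nM enzyme | reagent = OMFP substrate, 400 µM final | buffer or medium = Bis-Tris pH 6.0, DTT, detergent | detection = endpoint fluorescence intensity from OMFP dephosphorylation | dosing = single 20 µM dose | read-out basis = % inhibition relative to no-enzyme and uninhibited control wells | control set = no-enzyme and uninhibited controls | timing = 50 min at room temperature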
Scp-1 inhibitor: Scp-1 (human) phosphatase inhibition | inhibition, % at 20 µM | hit rate 0.88% among 340,000 | Q9GZU7 | Recombinant Scp1, phosphopeptide, malachite green phosphate absorbance;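 active = inhibition above about 50% at 20 µM, limit read from the data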;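 note: plate controls were DMSO wells with enzyme for no effect and wells lacking enzyme for full effect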
Target sequence (Q9GZU7 76-261 limits assumed): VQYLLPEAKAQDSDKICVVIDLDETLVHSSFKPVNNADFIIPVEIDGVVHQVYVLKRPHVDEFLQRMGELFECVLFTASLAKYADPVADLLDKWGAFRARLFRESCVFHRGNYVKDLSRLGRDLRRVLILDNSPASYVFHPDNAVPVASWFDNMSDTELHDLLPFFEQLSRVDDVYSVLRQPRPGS
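System: SCP-1 catalytic domain; Reagent: Phospho 17-mer peptide substrate; Doses: one concentration, 20 µM, with 1.0% DMSO; Incubation: 45 min room-temperature reaction, 5 min colour, 30 min stabiliser; Signal: Phosphate-binding colour reagent, absorbance read at 630 nm.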
DNMT1 confirm: DNMT1 inhibition confirmation, single concentration; shares compounds with DNMT1 block; DNMT1 molecular beacon HinP1I cleavage, fluorescence; inhibition, % at 10 µM; hit rate 8% among 2,300; AID 602385;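 active = average inhibition of at least 30% in the single-concentration confirmation test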
DNMT1 interf: beacon fluorescence artifact counter-screen; DNMT1 molecular beacon spectral interference counterscreen, fluorescence 485/520; AID 602387; hit rate 1% among 2,300; shares compounds with DNMT1 block; activation (fluorescence interference), % at 10 µM;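 active = activation of at least 30% at 10 µM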;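 note: DNMT1 catalytic domain with a HinP1I cleavage step and a FAM/dabcyl DNA beacon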
STEP inh conf: STEP (human) phosphatase inhibition, single concentration confirmation. shares compounds with STEP block. recombinant STEP, OMFP fluorogenic substrate, fluorescence. inhibition, % at 20 µM. hit rate 32% among 520. AID 623866; call rule not given here;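 note: 0% = enzyme with substrate plus DMSO and 100% = substrate without enzyme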
An asterisk follows results filed as active; / = no result shown.

SMILES	NadD block	SUMO1-SIM PPI	STEP block	DNMT1 block	LMPTP block	Scp-1 inhibitor	DNMT1 confirm	DNMT1 interf	others
O=C(Nc1ccc(N2CCOCC2)c(S(=O)(=O)Nc2ccccc2Cl)c1)c1ccccc1	23	5	1	-7	4	4	/	/
O=C(Nc1cccc(N2CCCC2)c1)c1cccs1	30	7	1	59*	17	-8	3	5
COc1ccc(-c2cc(C(=O)N3CCN(C(=O)c4ccco4)CC3)[nH]n2)cc1	3	-5	0	0	0	-5	/	/
CC(C)C[C@H]1CN(CCCC[C@H]2CNC(=O)C(=O)N2CCc2ccccc2)C(=O)C(=O)N1Cc1ccccc1	10	0	/	/	-2	/	/	/
N#C/C(=C\c1ccncc1)c1nc2ccccc2[nH]1	-1	-13	1	-3	0	-8	/	/
CCC[C@H]1CN(c2ccc(Br)cc2)C(=O)[C@@H]1CC(=O)Nc1ccc(OC)cc1	1	2	2	-6	1	/	/	/
Cc1cc(C)cc(Nc2nc3c(S(=O)(=O)c4ccccc4)nnn3c3ccccc23)c1	6	-4	3	54*	-1	-1	3	-4
Cc1ccc(C)c(N2C(=O)c3ccc(C(=O)Nc4ccccn4)cc3C2=O)c1	0	-19	-2	1	-2	/	/	/
Cc1ccc(NC(=O)c2nc[nH]c2C(=O)NCCCCNC(=O)c2[nH]cnc2C(=O)Nc2ccc(C)cc2)cc1	27	3	-4	89*	2	-9	2	-4
COC(=O)COc1ccc(S(=O)(=O)Nc2ccccc2SC)cc1	-4	-1	-1	79*	-1	-28	4	8
N#CC(=Cc1ccccn1)c1nc(-c2ccc(Cl)cc2)cs1	2	-1	-13	-7	2	/	/	/
COc1cccc(/C=N/NC(=O)CCc2n[nH]c(=O)[nH]c2=O)c1O	-5	0	-1	5	-1	-7	/	/
CCc1cccc(CC)c1-n1c(SCC(=O)c2c(N)n(C)c(=O)n(C)c2=O)nnc1-c1cccnc1	4	3	3	59*	1	-2	0	-3
Cc1cnn(-c2cc(N/N=C/c3ccc(F)cc3)ncn2)c1	4	-1	0	60*	-2	15	2	1
CCCCCCCCN1C(=O)[C@H](CC(=O)NCc2cccs2)C[C@@]2(C(=O)OC)CC(C)(C)CC=C12	/	5	/	/	7	/	/	/
CCOc1ccc(S(=O)(=O)N2CCN(C(=O)c3cc(C4CC4)nn3-c3ccccc3)CC2)cc1	1	2	8	-12	7	-7	/	/
COC(=O)c1sccc1NC(=O)Cc1ccc(OC)cc1	-4	1	2	92*	1	-7	4	13
CC(C)NC(=S)NN(c1ccccc1)c1ccccc1	-4	4	1	108*	0	8	1	-1
O=C(Nc1nnc(SCc2ccc(F)cc2)s1)c1ccc2c(c1)C(=O)N(c1ccccc1Cl)C2=O	5	11	-3	-1	1	-13	/	/
Cc1cc(=O)oc(C)c1C(=O)NNC(=O)C1(C)CC1Br (stereo unspecified)	-1	9	-3	1	-2	-1	/	/
COc1ccc(-c2ccc(NC(=O)c3ccc(Br)o3)cc2)nn1	8	9	42*	56*	54*	50	5	4	STEP inh conf=33*
CC(C)C[C@@H](CNCC(=O)[C@H](C)NC(=O)c1[nH]cnc1C(=O)N[C@@H](C)CN)NC(=O)c1nc[nH]c1C(=O)N[C@@H](Cc1ccccc1)C(=O)O	14	4	0	5	-4	-5	/	/
O=C(NCc1cccs1)C(=O)c1cn(CC(=O)N2CCCC2)c2ccccc12	-8	-11	1	-1	0	1	/	/
Cc1ccc(-c2nc3c(c(=O)[nH]c(=O)n3Cc3ccccc3)n2C)o1	10	0	2	70*	10	27	4	0
COc1ccc2oc(=O)c(C(=O)NCc3cccnc3)cc2c1	3	-25	-1	51*	0	7	2	1
SMILES	NadD block	SUMO1-SIM PPI	STEP block	DNMT1 block	LMPTP block	Scp-1 inhibitor	DNMT1 confirm	DNMT1 interf	others
O=C(CCN1CCN(c2ccccc2)CC1)N/N=C/c1ccc(O)c(O)c1O	30	23	4	79*	67*	1	3	2
CN1CCN(c2ccc(CNC(=O)c3ccc(-c4ccnn4C)c4ccoc34)cc2)CC1	-4	-5	-2	75*	6	/	4	3
O=C(NCc1ccco1)c1nc2nc(-c3cccs3)cc(C(F)(F)F)n2n1	-1	7	0	56*	1	21	6	6
COc1ccccc1-c1csc(-n2ncc(C#N)c2N)n1	3	95*	61*	76*	41	/	12	0	STEP inh conf=19
Cc1cccc(-c2ncc(CN3CCN(CC(C)C)C(CCO)C3)cn2)c1 (stereo unspecified)	-8	-3	-2	0	-1	-10	/	/
Cc1nnc2sc(-c3ccc(NC(=O)c4ccc(-c5ccc(Cl)cc5Cl)o4)cc3)nn12	30	31	95*	65*	56*	36	8	1	STEP inh conf=60*
Cc1ccc(NC(=O)c2ccc3nc(N4CCOCC4)sc3c2)c(Cl)c1	-2	5	84*	53*	0	-10	-2	-4	STEP inh conf=54*
Cc1ccc(CN2CCN(CCCn3cccn3)CC2CCO)cc1 (stereo unspecified)	-4	-2	-2	11	-1	-4	/	/
O=C(CSc1nnc(SCc2ccccc2Cl)s1)N/N=C/c1c[nH]c2ccccc12	-4	1	-3	17	2	-1	/	/
Cc1ccc(CN2C(=O)N/C(=C\c3ccc(-c4ccc(C(=O)O)cc4C)o3)C2=O)cc1	16	21	10	126*	4	71*	10	-3
Cc1cc(=O)[nH]c(SCC(=O)NCc2ccco2)n1	-3	23	4	56*	0	67*	1	3
Cc1cccc2c(SCC(N)=O)nc(-c3ccccc3)nc12	-7	-1	1	8	-3	-5	/	/
CCCCCCc1c(C)c2ccc(OCC(=O)N[C@@H](Cc3ccccc3)C(=O)O)cc2oc1=O	13	14	-1	61*	2	37	4	-3
